system: Trypanosoma brucei; experiment: Antitrypanosomal activity against Trypanosoma brucei 427 bloodstream forms assessed as parasitic growth inhibition after 48 hrs by alamar blue assay; format: functional; details: Trypanosoma brucei, 427, 48 h
How it was run: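 Bloodstream-form strain 427 trypomastigotes cultured in HMI-9 with 10% FBS, penicillin and streptomycin at 37°C, 5% CO2. Seeded at 1 × 10^4 per well, serial compound dilutions from 20 mM DMSO stocks, triplicate. Growth read with Alamar Blue at 48 h; pentamidine run as positive control in each assay.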

SMILES	EC50
O=C(Nc1cc(Cl)cc(Cl)c1)[C@H]1CCCN(c2nc3nc(Cl)ccc3[nH]2)C1	> 20000 nM
Clc1cc(Cl)cc(CO[C@H]2CCCN(c3nc4nc(Cl)ccc4[nH]3)C2)c1	8800 nM
Clc1cc(Cl)cc(CCN2CCCC(c3nc4nc(Cl)ccc4[nH]3)C2)c1 (stereo unspecified)	3760 nM
O=C(Cc1cc(Cl)cc(Cl)c1)N1CCCC(c2nc3c(Cl)cccc3[nH]2)C1 (stereo unspecified)	8810 nM
Clc1cc(Cl)cc(CNC2CCCCN(c3nc4nc(Cl)ccc4[nH]3)C2)c1 (stereo unspecified)	1810 nM
N=C(N)c1ccc(OCCCCCOc2ccc(C(=N)N)cc2)cc1 [PENTAMIDINE]	0.9 nM
O=C(Cc1cc(Cl)cc(Cl)c1)N1CCCC(c2nc3ccccc3[nH]2)C1 (stereo unspecified)	> 5000 nM

More lines, now with the values ahead:

EC50	SMILES
2150 nM	Clc1cc(Cl)cc(CNCCCc2nc3ccc(Cl)cc3[nH]2)c1
13300 nM	Clc1cc(Cl)cc(CNC2CCN(c3nc4nc(Cl)ccc4[nH]3)CC2)c1
1400 nM	Clc1cc(Cl)cc(CNCCSc2nc3nc(Cl)ccc3[nH]2)c1
1950 nM	Clc1cc(Cl)cc(CNC2CCCC(c3nc4cc(Cl)ccc4[nH]3)C2)c1 (stereo unspecified)
9010 nM	Clc1cc(Cl)cc(CN[C@@H]2CCN(c3nc4ccc(Cl)nc4[nH]3)C2)c1
999 nM	Clc1cc(Cl)cc(CN[C@@H]2CCCN(c3nc4nc(Cl)ccc4[nH]3)C2)c1

target: not listed separately; experiment: Inhibition of Trypanosoma brucei methionyl tRNA synthetase preincubated for 15 mins followed by L-methionine substrate addition measured after 120 mins by ATP- depletion chemiluminescence assay; details: not given
How it was run: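 Triplicate. Compound pre-incubated 15 min at room temperature with 50 nM TbMetRS, 200 µg/mL E. coli tRNA, 0.1 U/mL pyrophosphatase, 0.2 mM spermine, BSA, DTT, 25 mM HEPES-KOH pH 7.9, 10 mM MgCl2, 50 mM KCl, 2% DMSO. Started with 100 nM ATP and 32 µM L-methionine; after 120 min, Kinase-Glo luminescence read. IC50 from sigmoidal dose-response fit.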

SMILES	IC50
O=C(Nc1cc(Cl)cc(Cl)c1)[C@H]1CCCN(c2nc3nc(Cl)ccc3[nH]2)C1	> 10000 nM
Clc1cc(Cl)cc(CO[C@H]2CCCN(c3nc4nc(Cl)ccc4[nH]3)C2)c1	196 nM
Clc1cc(Cl)cc(CCN2CCCC(c3nc4nc(Cl)ccc4[nH]3)C2)c1 (stereo unspecified)	> 10000 nM
O=C(Cc1cc(Cl)cc(Cl)c1)N1CCCC(c2nc3c(Cl)cccc3[nH]2)C1 (stereo unspecified)	926 nM
Clc1cc(Cl)cc(CNC2CCCCN(c3nc4nc(Cl)ccc4[nH]3)C2)c1 (stereo unspecified)	682 nM
O=C(Cc1cc(Cl)cc(Cl)c1)N1CCCC(c2nc3ccccc3[nH]2)C1 (stereo unspecified)	288 nM

Continued, values first:

IC50	SMILES
243 nM	Clc1cc(Cl)cc(CNCCCc2nc3ccc(Cl)cc3[nH]2)c1
4970 nM	Clc1cc(Cl)cc(CNC2CCN(c3nc4nc(Cl)ccc4[nH]3)CC2)c1
1050 nM	Clc1cc(Cl)cc(CNCCSc2nc3nc(Cl)ccc3[nH]2)c1
580 nM	Clc1cc(Cl)cc(CNC2CCCC(c3nc4cc(Cl)ccc4[nH]3)C2)c1 (stereo unspecified)
696 nM	Clc1cc(Cl)cc(CN[C@@H]2CCN(c3nc4ccc(Cl)nc4[nH]3)C2)c1
192 nM	Clc1cc(Cl)cc(CN[C@@H]2CCCN(c3nc4nc(Cl)ccc4[nH]3)C2)c1

system: Trypanosoma brucei; experiment: Binding affinity to Trypanosoma brucei methionyl-tRNA synthetase assessed as change in melting temperature at 100 uM by SYPRO orange dye based thermal shift assay; details: not given
How it was run: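 TbMetRS in 100 mM HEPES pH 7.5, 100 mM NaCl, 10 mM ATP-Mg with SYPRO Orange; compound at 100 µM final. Fluorescence measured in triplicate from 25 to 90 °C in 0.2 °C steps. Tm taken as the temperature of the first-derivative maximum.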

SMILES	ΔTm
O=C(Nc1cc(Cl)cc(Cl)c1)[C@H]1CCCN(c2nc3nc(Cl)ccc3[nH]2)C1	2.6 °C
Clc1cc(Cl)cc(CO[C@H]2CCCN(c3nc4nc(Cl)ccc4[nH]3)C2)c1	7.5 °C
Clc1cc(Cl)cc(CCN2CCCC(c3nc4nc(Cl)ccc4[nH]3)C2)c1 (stereo unspecified)	6 °C
O=C(Cc1cc(Cl)cc(Cl)c1)N1CCCC(c2nc3c(Cl)cccc3[nH]2)C1 (stereo unspecified)	7.4 °C
Clc1cc(Cl)cc(CNC2CCCCN(c3nc4nc(Cl)ccc4[nH]3)C2)c1 (stereo unspecified)	6.8 °C
O=C(Cc1cc(Cl)cc(Cl)c1)N1CCCC(c2nc3ccccc3[nH]2)C1 (stereo unspecified)	7.8 °C

The remaining lines, values ahead:

ΔTm	SMILES
10.8 °C	Clc1cc(Cl)cc(CNCCCc2nc3ccc(Cl)cc3[nH]2)c1
5.8 °C	Clc1cc(Cl)cc(CNC2CCN(c3nc4nc(Cl)ccc4[nH]3)CC2)c1
12.6 °C	Clc1cc(Cl)cc(CNC2CCCC(c3nc4cc(Cl)ccc4[nH]3)C2)c1 (stereo unspecified)
7.2 °C	Clc1cc(Cl)cc(CN[C@@H]2CCN(c3nc4ccc(Cl)nc4[nH]3)C2)c1
13.1 °C	Clc1cc(Cl)cc(CN[C@@H]2CCCN(c3nc4nc(Cl)ccc4[nH]3)C2)c1
